An excerpt weighted towards active compounds, which were near 3% of everything screened.
PLCg1 inh = inhibitors of human phospholipase C gamma1 | 370,000 compounds, 0.84% hits | inhibition, % at 12.2 µM | AID 720700 | purified PLC-gamma1, fluorogenic substrate, fluorescence; in the data active = inhibition above about 9.5%
Tn6 DDE FP = disrupts Tn6 cyclic peptide binding to fibrin D-Dimer-E complex; 370,000 compounds, 0.21% hits; AID 720509; Fibrin DD(E) TRITC-Tn6 fluorescence polarization displacement; inhibition, % at 8.3 µM; P02675;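 active = inhibition above a per-campaign cutoff: mean of compounds within control limits plus 3 SD, cut at about 15% in these data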;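 note: 0% = median of all compound wells on the plate and 100% = blocking peptide control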
KLK7 zymogen act = activates the human kallikrein-7 zymogen | P49862 | purified proKLK7, EDANS-DABCYL substrate fluorescence; 100% is mature enzyme control, 0% vehicle | activation, % at 7 µM | 370,000 compounds, 0.9% hits;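 active = activation above the mean of all tested compounds plus 3 SD, computed per campaign excluding outliers beyond control limits, cut at about 13% in these data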
PLC-beta3 inh = PLC-beta3 (human) inhibition, primary screen. 370,000 compounds, 0.18% hits. Purified PLC-beta3, fluorogenic substrate, fluorescence. AID 720704. inhibition, % at 12.2 µM. Q01970; in the data active = inhibition above about 11%;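 note: 0% = median of compound wells on plate and 100% = full blocker control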
Tn7 DDE FP = inhibitors of Tn7 peptide binding to human fibrin DD(E). P02675. FP displacement of FITC-Tn7 peptide from fibrin DD(E); 0% = median of compound wells per plate. 370,000 compounds, 0.13% hits. inhibition, % at 8.3 µM;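 active = inhibition above the mean of compounds falling within the control limits plus 3 SD of them, cut at about 14% in these data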;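 note: 0% = plate median of compound wells and 100% = 10 µM Aha-Tn7 peptide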
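Assay system: human fibrin DD(E). Input: DD(E) 2 µM final. Medium: Tris buffer with calcium and detergent, pH 7.8. Compound dosing: single point at 8.3 µM. Timing: 10 min plus 3 h, room temperature. Technique: fluorescence polarization of the labelled Tn7 tracer. Read-out: percent inhibition. Replicates: singlicate testing.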
CendR NRP1 mod = alters CendR peptide binding to human NRP-1 | FAM-RPARPAR peptide binding to NRP-1, fluorescence polarization | inhibition, % at 25 µM | 360,000 compounds, 0.85% hits;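 active = inhibition or corrected inhibition above about 18%, plus a signal ratio from 0.5 to 1.5, limit read from the data, passing the limit was not always enough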
* hit, by the source's call; . = no result given.

SMILES	PLCg1 inh	Tn6 DDE FP	KLK7 zymogen act	PLC-beta3 inh	Tn7 DDE FP	CendR NRP1 mod
COC(=O)[C@]12C[C@H](CC(=O)NCc3ccccc3)C(=O)N(Cc3ccco3)C1=C[C@H](COCc1ccccc1)O[C@@H]2C	8	-3	0	1	-1	.
c1ccc(-n2nnnc2NCCCN2CCOCC2)cc1	-2	5	0	-4	-1	30*
COc1ccc(NC(=O)/C=C/c2ccco2)cn1	-3	1	0	-5	2	-4
Cc1ccc(C(=O)/C=C/NCc2ccc(F)cc2)cc1	-16	6	-2	-14	6	36*
CC(C)CCN1C(=O)COc2ccccc2C1c1nnnn1-c1ccc2c(c1)OCCO2 (stereo unspecified)	-2	-6	0	4	6	.
COC(=O)[C@@]12CCCCC3=C1N(CCC3)C(=O)[C@H]2CC(=O)NCCCCc1ccccc1	-2	-4	0	0	-5	.
O=[N+]([O-])c1ccccc1S(=O)(=O)N1CCC(c2cn3ccccc3n2)CC1	-4	1	-1	-9	-6	.
CC(C)(C)OC(=O)N1CCN(C(=O)c2[nH]cnc2C(=O)NCC(=O)OCc2ccccc2)CC1	-1	-1	1	1	8	12
COc1ccc(NC(=O)c2ccco2)cn1	-3	3	0	-7	6	26*
COc1ccc(-c2csc(C(NC(C)=O)c3cccc(F)c3)n2)cn1 (stereo unspecified)	-9	-3	0	-9	-3	27*
CCCCN1CC(O)=C(c2nc3ccccc3[nH]2)C1=N	-5	-4	0	1	2	22*
O=C(CN1C(=O)NC2(CCCCCC2)C1=O)Nc1ccc(OC(F)(F)F)cc1	0	-5	0	1	2	27*
CC(=O)N1CCN(S(=O)(=O)c2cccc(C(=O)NNC(=O)Cn3ccc(C(F)(F)F)n3)c2)CC1	1	3	0	-5	-2	28*
O=C(C1CCCO1)N1CCc2ccccc21 (stereo unspecified)	-1	-2	-1	-5	8	56*
CCN1CCCCC(NC(=O)c2ccccc2)C1=O (stereo unspecified)	1	3	0	1	-7	.
O=C1C[C@@H](C(=O)Nc2ccc(Cl)cc2)[C@@H](c2ccccc2)O1	0	-6	1	0	0	.
CC1(OC(=O)C2CCCC2)C(=O)C=C2C=C3CCCCN3C=C2C1=O (stereo unspecified)	.	.	.	.	.	32*
S=c1[nH]cc(-c2ccccc2)n1-c1ccccc1	13*	-6	0	6	-2	4
CCN(Cc1cn(Cc2ccccc2)nn1)S(=O)(=O)c1ccc(F)cc1Br	0	1	0	1	-5	.
O=c1[nH]cnc2nn(-c3ccccc3)nc12	-15	0	-3	-17	-4	-7
Cc1ccc(C(=O)N2CCN(c3ccc(C(F)(F)F)cn3)CC2)c(C)c1	0	3	0	-2	4	38*
O=C(CSc1cccc[n+]1[O-])Nc1cc(S(=O)(=O)N2CCOCC2)ccc1N1CCOCC1	5	3	1	6	-2	28*
OC(c1ccccc1)(c1ccccc1)C1CCN(CCCNc2ccc(Cl)cc2Cl)CC1	2	1	0	3	2	.
CC(=O)C[C@H]1c2cc(C(F)(F)F)ccc2S(=O)(=O)N1C1CCCCC1	-5	1	-1	0	-2	27*
CCCn1nc2cc(C(=O)NCCc3ccc(C)cc3)ccc2c1OCC	-338	-2	-20	-383	-3	26*
Cc1ccccc1NC(=O)c1cccc2c1-c1ccccc1C2=O	-2	-7	0	3	-6	.
CC(OC(=O)c1ccco1)C(=O)Nc1ccc(C(F)(F)F)cc1 (stereo unspecified)	12*	6	0	-2	-4	-6
